Laboratory results published in ChEMBL document CHEMBL2021862, “5-imino-1,2,4-thiadiazoles: first small molecules as substrate competitive inhibitors of glycogen synthase kinase 3” (J Med Chem, 2012).
pIC50: −log10 of the molar value. Active and inactive are the calls of the source. No cut-off for these calls is given here.

Tests used:
[1] = molecular target: T1, Glycogen synthase kinase-3 beta (Homo sapiens, UniProt P49841); assay: Inhibition of human recombinant GSK3beta after 30 mins by luminescence assay in presence of ATP
Target sequence in this assay (P49841 whole entry): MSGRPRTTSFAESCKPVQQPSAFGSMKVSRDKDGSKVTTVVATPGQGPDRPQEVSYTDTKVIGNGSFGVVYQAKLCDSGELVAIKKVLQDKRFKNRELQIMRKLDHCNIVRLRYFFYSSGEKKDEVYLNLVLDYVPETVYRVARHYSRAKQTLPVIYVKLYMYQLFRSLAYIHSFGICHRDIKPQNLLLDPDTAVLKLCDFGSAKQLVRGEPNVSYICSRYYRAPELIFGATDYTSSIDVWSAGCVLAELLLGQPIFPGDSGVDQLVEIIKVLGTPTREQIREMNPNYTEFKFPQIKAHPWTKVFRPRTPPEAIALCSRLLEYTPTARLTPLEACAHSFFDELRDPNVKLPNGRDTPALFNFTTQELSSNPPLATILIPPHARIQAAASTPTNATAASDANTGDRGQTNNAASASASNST

[2] = molecular target: T1, Glycogen synthase kinase-3 beta; assay: Competitive inhibition of human recombinant GSK3beta at 0.5 to 2.5 uM after 30 mins by Michaelis-Menten equation in presence of 1 uM ATP
Target sequence in this assay (P49841 whole entry, looked up): as the sequence (P49841 whole entry) above

[3] = molecular target: T1, Glycogen synthase kinase-3 beta; assay: Non-competitive inhibition of human recombinant GSK3beta at 10 uM after 30 mins by Michaelis-Menten equation in presence of 1 to 50 uM ATP; details: 0.4 to 2 uM, in the assay text read “at 0.4 to 2 uM” for “at 10 uM”
In short: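 Double-reciprocal kinetics on GSK-3β using the ADP-Glo kinase assay. ATP was varied from 1 to 50 μM and inhibitor from 0.4 to 2 μM, with GS-2 fixed at 12.5 μM. Each point is the mean of two experiments, each run in duplicate.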
Target sequence in this assay (P49841 whole entry, looked up): as the sequence (P49841 whole entry) above

[4] = molecular target: T1, Glycogen synthase kinase-3 beta; assay: Inhibition of human recombinant GSK3beta at 10 uM after 30 mins by luminescence assay in presence of ATP
In short: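 Human recombinant GSK-3β (20 ng) with prephosphorylated polypeptide substrate 25 μM and ATP 1 μM in 50 mM HEPES pH 7.5, 1 mM EDTA, 1 mM EGTA, 15 mM Mg acetate. Final DMSO ≤1%. Incubated 30 min at 30 °C, stopped with Kinase-Glo reagent, and luminescence read after 10 min. Inhibition is relative to the no-inhibitor maximum. IC50 is the concentration giving 50% activity loss.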
Target sequence in this assay (P49841 whole entry, looked up): as the sequence (P49841 whole entry) above

[5] = Effective permeability across porcine polar brain lipid after 4 hrs by PAMPA; details: pig, PAMPA
Cortical neurone = assay: Neuroprotective activity in rat cortical neurons assessed as decrease in LPS-induced nitrite production at 28 to 52 ug/ml after 24 hrs administered 1 hr before LPS challenge by Griess method; assay type: functional
In short: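 Cortical neurons from E18 rats were grown in Neurobasal/B-27 at 37 °C, 5% CO2 for 1 week. They were pretreated 1 h with compound, then exposed to supernatant from LPS-stimulated microglia. After 24 h, nitrite in the medium was measured by Griess reaction (equal volume reagent, 15 min room temperature, absorbance 492/540 nm).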

Microglia = assay: Neuroprotective activity in rat microglia cells assessed as decrease in LPS-induced nitrite production at 28 to 52 ug/ml after 24 hrs administered 1 hr before LPS challenge by Griess method; assay type: functional, cell-based
In short: (§1)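 Astrocytes and microglia were from neonatal (P2) rat cortex, separated by shaking; microglia received 10 ng/mL GM-CSF. Purity >98% (OX42/GFAP). Cells were pretreated 1 h with compound, then given LPS for 24 h. Supernatant was mixed 1:1 with Griess reagent, left 15 min at room temperature, and absorbance read at 492/540 nm.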

Astrocyte = assay: Neuroprotective activity in rat astrocytes assessed as decrease in LPS-induced nitrite production at 28 to 52 ug/ml after 24 hrs administered 1 hr before LPS challenge by Griess method; assay type: functional, cell-based; in short: as §1
NSC = assay: Neurogenic activity in rat hippocampal NSC assessed as increase in beta-tubulin after 24 hrs by DAPI staining-based immunocytometric analysis; assay type: functional, cell-based; details: Hippocampus
In short: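 Neurospheres from adult rat hippocampus were expanded in DMEM/F12 with EGF and FGF (10 ng/mL each) and B27, and treated with compound. Spheres were plated on poly-L-lysine without growth factors. Cells were fixed in 4% paraformaldehyde, permeabilized with 0.1% Triton X-100, stained with anti-β-tubulin (Tuj1) and an Alexa secondary, counterstained with DAPI, and imaged by confocal microscopy.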

[6] = molecular target: T1, Glycogen synthase kinase-3 beta; assay: Competitive inhibition of human recombinant GSK3beta at 12.5 to 100 uM after 30 mins by Michaelis-Menten equation in presence of 1 uM ATP
In short: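 Lineweaver–Burk kinetics on human recombinant GSK-3β. GS-2 substrate was varied from 12.5 to 100 μM against inhibitor at 0.5–2.5 μM, with ATP held at 1 μM. Luminescent kinase read-out. Each point is the mean of two experiments, each run in duplicate.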
Target sequence in this assay (P49841 whole entry, looked up): as the sequence (P49841 whole entry) above

pIC50 [1]	inhibition [2]	inhibition [3]	inhibition [4]	Papp at 4 h [5]	inhibition [6]	Compound	Activity (Cortical neurone)	Activity (Microglia)	Activity (Astrocyte)	Activity (NSC)
6.05	Active	Active	> 60%	7.2 ×10⁻⁶ cm/s		Br.c1ccc(-c2n/c(=N\CCN3CCOCC3)sn2-c2ccccc2)cc1				
5.89	Active	Active	> 60%	10.7 ×10⁻⁶ cm/s		Br.c1ccc(-c2n/c(=N\Cc3cccnc3)sn2-c2ccccc2)cc1	Active	Active	Active	Active
					Active	H-YRRAAVPPSPSLSRHSSPHQAEDEEE-OH				
	Active	Active	> 60%			OCC/N=c1\nc(-c2ccccc2)n(-c2ccccc2)s1	Active	Active	Active	Active
5.34			> 60%	13.4 ×10⁻⁶ cm/s		Br.COc1ccc(-n2s/c(=N/CCO)nc2-c2ccccc2)cc1	Active	Active	Active	Active
			> 60%			CCOC(=O)C/N=c1\nc(-c2ccccc2)n(-c2ccccc2)s1	Active	Active	Active	Active
